OXTR potentiate: potentiates the human oxytocin receptor response | P30559 | CHO-OTR cells, Fluo-8 calcium fluorescence, potentiator mode; 0% = oxytocin EC15, 100% = EC100 | activation, % at 3 µM | hit rate 0.061% among 320,000;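 active = activation above that plate's cutoff, the mean activation of tested compounds plus 3 SD, cut at about 6.6% in these data, passing the limit was not always enough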
Target sequence (P30559 whole entry, looked up): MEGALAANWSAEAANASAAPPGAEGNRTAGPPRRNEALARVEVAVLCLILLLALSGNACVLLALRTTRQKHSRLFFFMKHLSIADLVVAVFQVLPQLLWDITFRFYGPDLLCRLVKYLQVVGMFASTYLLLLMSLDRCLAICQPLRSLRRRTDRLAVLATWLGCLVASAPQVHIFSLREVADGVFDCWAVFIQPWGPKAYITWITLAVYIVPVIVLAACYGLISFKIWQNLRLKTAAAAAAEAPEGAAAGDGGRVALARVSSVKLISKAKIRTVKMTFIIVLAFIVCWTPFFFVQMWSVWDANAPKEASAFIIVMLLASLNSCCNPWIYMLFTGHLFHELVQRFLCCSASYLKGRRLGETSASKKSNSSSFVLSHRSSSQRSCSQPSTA
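assay system = CHO-OTR cells, human receptor | schedule = compound 6 min at room temperature before oxytocin, 100 s read | detection = Fluo-8 intracellular calcium fluorescence, ex 470-495, em 515-575 nm | evaluation = normalized max/min fluorescence ratio, % activation | control set = EC15 oxytocin alone as 0%, 75 nM oxytocin (EC100) as 100%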
OXTR ag: agonists of human oxytocin receptor | activation, % at 3 µM | hit rate 0.32% among 320,000 | P30559 | CHO-OTR cells, Fluo-8 calcium fluorescence; normalized: DMSO 0%, oxytocin 100%;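 active = activation above the mean of all tested compounds plus 3 SD, cutoff set per screening run, cut at about 20% in these data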;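 also: peak over basal fluorescence ratio from a 100 s FLIPR kinetic read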
TRPN1 ag: agonists of zebrafish TRPN1 channel. HEK293 zebrafish TRPN1-YFP, Fluo-8 calcium fluorescence; 100% = response to 87 µM carbachol. activation, % at 3 µM. hit rate 0.18% among 220,000. AID 1424;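 active = activation above its plate's cutoff, the mean activation of test wells on that plate plus 3 SD, cut at about 19% in these data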
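Control set: carbachol 87 µM as high control, DMSO as low control; system: HEK293 stable line with zebrafish TRPN1-YFP; read-out: % activation versus carbachol response; detection: intracellular calcium fluorescence with Fluo-8; doses: single test compound dose, 3 µM nominal, 0.3% DMSO; schedule: dye 1 h 37 °C plus 30 min RT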
V1R ag counter: counter-screen for oxytocin receptor agonists: human V1a receptor agonists. AID 2797. CHO-V1R cells, Fluo-8 calcium fluorescence, agonist mode; 0% DMSO, 100% 3 nM vasopressin. P37288. hit rate 0.25% among 320,000. activation, % at 3 µM;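 active = activation above the mean activation of all tested compounds plus 3 SD, per screening run, cut at about 20% in these data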;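 also: signal is peak over basal fluorescence ratio across a 100 second FLIPR read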
CRFR2-BP ag: agonists of human CRF-binding protein/CRF-R2 receptor complex; hit rate 0.46% among 350,000; activation, % at 13.2 µM; HEK293 CRF-R2/CRF-BP, calcium dye fluorescence (FLIPR); percent of saturating CRF peptide response; AID 588473;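 active = activation of at least 50%, plus an integration ratio under a set limit after plate pattern correction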
TRPML3 agonist: human mucolipin-3 channel agonism; AID 1448; HEK293 TRPML3-YFP, Fluo-8 calcium fluorescence; 100% = the carbachol control signal; activation, % at 3 µM; Q8TDD5; hit rate 0.29% among 220,000;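 active = activation above its plate's cutoff, the mean activation of the plate's test wells plus 3 SD, cut at about 12% in these data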
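Test system – HEK293 line with stable expression of human TRPML3-YFP channel · Control set – carbachol 87 µM final as high control (100%), DMSO as low control (0%) · Signal – Fluo-8 calcium dye fluorescence, ex 470-495, em 515-575 nm · Incubation – 1-h 37 °C dye load, 5-s basal, 120-s post-compound reads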
TRPN1 counter: counter-screen for TRPML3 agonists: agonists of zebrafish TRPN1 channel; shares compounds with TRPML3 agonist; HEK293 zebrafish TRPN1-YFP, Fluo-8 calcium fluorescence; scaled: carbachol wells 100%, DMSO wells 0%; activation, % at 3 µM; hit rate 10% among 310; AID 1525;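 active = mean activation over replicates above a set limit taken from the earlier TRPN1 channel primary screen, cut at about 19% in these data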
TRPML3 confirm: confirmation of human TRPML3 channel agonists; AID 1526; shares compounds with TRPML3 agonist; hit rate 80% among 310; activation, % at 3 µM; HEK293 TRPML3-YFP, Fluo-8 calcium fluorescence; 100% set by carbachol, 0% by DMSO;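 active = activation above a set limit derived from the earlier primary screen, cut at about 12% in these data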
OXTR agonist cf: confirmation of human oxytocin receptor agonists | shares compounds with OXTR ag | CHO-OTR cells, Fluo-8 calcium fluorescence, agonist | activation, % at 3 µM | hit rate 20% among 390;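 active = mean activation above about 20% derived from the earlier single-dose screen, limit read from the data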;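 also: peak over minimum fluorescence ratio per well during a 100 second FLIPR read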
V1R ag counter 3x: activates V1a receptor in oxytocin agonist counter-screen; shares compounds with OXTR ag; CHO-V1R cells, Fluo-8 calcium fluorescence; AID 434991; activation, % at 3 µM; hit rate 10% among 390;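 active = mean activation over triplicate exceeds the hit threshold set in the earlier primary screen, cut at about 20% in these data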;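 also: peak over basal fluorescence ratio within a 100 second read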
OXTR pot cf: human OXTR potentiation, confirmation; shares compounds with OXTR potentiate; CHO-OTR cells, Fluo-8 calcium fluorescence; scaled from low-dose to maximal oxytocin; activation, % at 3 µM; 180 tested, under 10 active;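 active = mean percent activation over triplicates above a cutoff set from solvent-only control plates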;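 also: compounds tested in the presence of an EC15 dose of oxytocin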
V1aR agonist cf: confirmation of human vasopressin V1a receptor agonists; shares compounds with V1R ag counter; CHO-V1R cells, Fluo-8 calcium fluorescence, agonist; activation, % at 3 µM; hit rate 20% among 180; AID 434964;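 active = average activation exceeds primary screen hit cutoff, cut at about 21% in these data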;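 also: peak over basal fluorescence ratio during a 100 s FLIPR read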
OXTR counter: activates oxytocin receptor in V1a agonist counter-screen; hit rate 10% among 180; shares compounds with V1R ag counter; AID 434969; activation, % at 3 µM; CHO-OTR cells, Fluo-8 calcium fluorescence;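 active = mean activation over three repeats above the cutoff from the earlier oxytocin receptor agonist screen, cut at about 20% in these data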;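 also: peak over minimum fluorescence ratio within a 100 second FLIPR read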
Of the large screens only hits and unclear results are named; the others gave an inactive call (follow-up assays come after a bar, where shown). The list is not random: actives were taken first. Their share in the collection is about 0.85%.

CC[C@H](C)[C@@H]1O[C@@]2(C=CC1C)CC1C[C@@H](CC=C(C)C(O[C@H]3CC(OC)C(O[C@H]4CC(OC)C(O)C(C)O4)C(C)O3)C(C)C=CC=C3CO[C@@H]4C(O)C(C)=C[C@@H](C(=O)O1)[C@]34O)O2 (some centres undefined)	none (no result: TRPN1 ag, CRFR2-BP ag, TRPML3 agonist)
CCC(C)c1ccc(N2C(=O)NC(=O)/C(=C/c3cccn3CCOc3ccc(C)cc3)C2=O)cc1 (centres undefined)	CRFR2-BP ag 60.4
Cc1ccc(-c2cc(-c3ccccc3)cc(-c3ccccc3)[n+]2-c2ccccc2)cc1	CRFR2-BP ag 65.6 (no result: TRPN1 ag, TRPML3 agonist)
Cc1ccc(-c2cc(-c3ccc(C)cc3)[n+](-c3ccccc3)c(-c3ccc(C)cc3)c2)cc1	CRFR2-BP ag 60.3 (no result: TRPN1 ag, TRPML3 agonist)
c1ccc(-c2cc(-c3ccccc3)[n+](-c3ccccc3)c(-c3ccccc3)c2)cc1	none
CC(=O)OC1C=CC2[C@H]3Cc4ccc(O)c5c4[C@@]2(CCN3C)C1O5 (some centres undefined)	none (no result: TRPN1 ag, TRPML3 agonist)
CC/C(=C\C=C\[C@@H]1C=C[C@@H]2CCC[C@H]2[C@@H]1C(=O)c1ccc[nH]1)[C@@H]1O[C@@H]([C@@H](C)C(=O)O)CC[C@@H]1C	CRFR2-BP ag 66.9
O=c1[nH]c(=O)n(-c2ccc(F)cc2)c(O)c1/C=C1\C=Nc2ccccc21	CRFR2-BP ag 102.1 (no result: TRPN1 ag, TRPML3 agonist)
COc1ccc2nc3c(C)n(C)ccc-3c2c1	none (no result: OXTR potentiate, OXTR ag, TRPN1 ag, V1R ag counter, TRPML3 agonist)
CN(C)c1ccc(-[n+]2c(-c3ccccc3)cc(-c3ccccc3)cc2-c2ccccc2)cc1	none (no result: OXTR potentiate, OXTR ag, V1R ag counter)
COC(=O)C1=C(c2ccc(OC(F)(F)F)cc2)C[C@@H]2CC[C@H]1N2C(=O)N1CCOCC1	none (no result: TRPN1 ag, TRPML3 agonist)
C[C@]1(O)CCC2C3CC[C@H]4C[C@@H](OC(=O)[C@@H](N)CCCCN)CC[C@]4(C)C3CC[C@@]21C (some centres undefined)	none (no result: OXTR potentiate, OXTR ag, TRPN1 ag, V1R ag counter, TRPML3 agonist)
COc1ccc(CN2C(=O)NC(=O)/C(=C/c3ccoc3)C2=O)cc1	V1R ag counter 33.4 | V1aR agonist cf inactive | OXTR counter inactive
CCOc1ccc(-n2c(O)c(C=NCCN(CC)CC)c(=O)[nH]c2=O)cc1	OXTR potentiate 13.2 | OXTR pot cf inactive
Cc1ccccc1N1C(=O)NC(=O)/C(=C\c2cc(Br)c(N3CCOCC3)o2)C1=O	CRFR2-BP ag 112.7
CN1C(=O)C(C)(C2=CCCCC2)C(=O)NC1=S (centres undefined)	none (no result: OXTR potentiate, OXTR ag, TRPN1 ag, V1R ag counter, TRPML3 agonist)
COC(=O)C1=CCCN(C)C1	TRPML3 agonist 19.8 | TRPN1 counter inactive | TRPML3 confirm 45.8
CS(=O)(=O)c1ccc(C2=C(CNC(=O)c3cccs3)[C@H]3CC[C@@H](C2)N3Cc2ccccc2)cc1	none (no result: OXTR potentiate, OXTR ag, TRPN1 ag, V1R ag counter, TRPML3 agonist)
C=CCn1c(O)c(C(CC)=Nc2cccc(C(=O)O)c2)c(=O)[nH]c1=O	V1R ag counter 22.1 | V1aR agonist cf inactive | OXTR counter inactive
Cc1cccc(-n2c(O)c(/C=C/C=Nc3ccccc3)c(=O)[nH]c2=O)c1	OXTR ag 23.3, CRFR2-BP ag 55.8 | OXTR agonist cf 25.6 | V1R ag counter 3x 35.4
O=C1NC(=S)SC1=Cc1ccc(N(CCCl)CCCl)cc1	CRFR2-BP ag 88.1 (no result: OXTR potentiate, OXTR ag, TRPN1 ag, V1R ag counter, TRPML3 agonist)
Nc1ccc2nonc2c1[N+](=O)[O-]	CRFR2-BP ag 70.1
COc1ccc(CN2C(=O)NC(=O)/C(=C/c3cc(OC)c(OC)c(OC)c3)C2=O)cc1	none

Source: PubChem
